Assay results taken from ChEMBL document CHEMBL1128681, “Studies on the monoamine oxidase (MAO)-catalyzed oxidation of phenyl-substituted 1-methyl-4-phenoxy-1,2,3,6-tetrahydropyridine derivatives: factors contributing to MAO-A and MAO-B selectivity” (J Med Chem, 1995).

assay: Selectivity coefficient as ratio of Kcat/Km for MAO-A and Kcat/Km for MAO-B
Method in brief: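 Selectivity coefficient: MAO-A kcat/KM divided by MAO-B kcat/KM. Each value came from spectrophotometric initial-rate kinetics at 100–2000 μM substrate in 100 mM sodium phosphate pH 7.4, with 0.16 μM MAO-A or 0.08 μM MAO-B, and double-reciprocal plot analysis.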

Selectivity coefficient	Compound
4.35	CN1CC=C(Oc2ccccc2-c2ccccc2)CC1
0.57	CN1CC=C(Oc2ccccc2)CC1
8.74	CN1CC=C(Oc2cccc(-c3ccccc3)c2)CC1
5.99	CN1CC=C(Oc2cccc(Cl)c2)CC1
4.71	CN1CC=C(Oc2ccc(-c3ccccc3)cc2)CC1
1.21	CN1CC=C(Oc2cccc([N+](=O)[O-])c2)CC1

The next lines start with the compound.

Compound	Selectivity coefficient
Cc1ccccc1OC1=CCN(C)CC1	1.4
COc1ccccc1OC1=CCN(C)CC1	1.01
COc1cccc(OC2=CCN(C)CC2)c1	3.88
Cc1ccc(OC2=CCN(C)CC2)cc1	0.3
CN1CC=C(c2ccccc2)CC1	0.03
CN1CC=C(Oc2ccc([N+](=O)[O-])cc2)CC1	2.53
CN1CC=C(Oc2ccccc2[N+](=O)[O-])CC1	1.7
Cc1cccc(OC2=CCN(C)CC2)c1	1.16
CN1CC=C(Oc2ccccc2Cl)CC1	2.99
CN1CC=C(Oc2ccc(Cl)cc2)CC1	2.15
CN1CC=C(Cc2ccccc2)CC1	0.08
COc1ccc(OC2=CCN(C)CC2)cc1	2.08
